Test in all cases: pPAFAH inhibition after oral dosing in mice, late-stage follow-up, in vivo study, fluorescence, gel-based ABPP, mouse (AID 588823)
The test system of one assay is CES1. The conditions noted are these: mouse brain membrane proteome, stronger effect = higher value, dose or concentration not given here. In short, it runs like this: (§1)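 Material: wild-type mouse brain membrane fraction / Amount: 1 mg/mL membrane protein / Buffer or medium: DPBS / Compound: 50 mg/kg orally in PEG300 / Schedule: 4 h dosing, 30 min probe labelling at 37 °C / Signal: in-gel fluorescence scanning after SDS-PAGE separation / Controls: vehicle-dosed mice high, blank gel background low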

Another assay concerns pPAFAH. The conditions noted are these: mouse brain membrane proteome, stronger effect = higher value, dose or concentration not given here. The essentials: as §1
For the next assay, the system named is Anti-targets. Conditions: mouse brain membrane proteome, FP-Rh probe. In short, it runs like this: as §1

The source made the active and inactive calls.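 Rule for the calls: active = at least 50% inhibition of the target enzyme pPAFAH in mouse brain after oral dosing, with fewer than two other serine hydrolases also hit; inactive = weaker pPAFAH inhibition or two or more other hydrolases hit.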

In the case of `Cc1cc(N2CCN(C(=O)Oc3ccc(-c4ccccc4)cn3)CC2)c2ccccc2n1`, the figures for the inhibition in the assay on CES1 and with pPAFAH were 90% and 95.5%, respectively. Moreover, the result with Anti-targets was inactive. The molecule further registered an anti-target count in the assay with Anti-targets (number of FP-Rh anti-targets, stronger effect = lower value) of 0.

One may read the inhibition as the relative decrease from the control value, in per cent.
